Most compounds without a hit are left out; they make up all but 0.55% or so of the library.
OXTR potentiate: human OXTR potentiators, primary screen, fluorescence, CHO-OTR cells, Fluo-8 calcium; activation, % at 3 µM; AID 2445, 2010; Fluo-8 calcium fluorescence, potentiator mode; 0% = oxytocin EC15, 100% = EC100; actives 0.061% (n = 320,000); Oxytocin receptor (Homo sapiens), P30559;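 active means activation above that plate's cutoff, the mean activation of tested compounds plus 3 SD, cut at about 6.6% in these data, passing the limit was not always enough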
Target sequence (P30559 whole entry, looked up): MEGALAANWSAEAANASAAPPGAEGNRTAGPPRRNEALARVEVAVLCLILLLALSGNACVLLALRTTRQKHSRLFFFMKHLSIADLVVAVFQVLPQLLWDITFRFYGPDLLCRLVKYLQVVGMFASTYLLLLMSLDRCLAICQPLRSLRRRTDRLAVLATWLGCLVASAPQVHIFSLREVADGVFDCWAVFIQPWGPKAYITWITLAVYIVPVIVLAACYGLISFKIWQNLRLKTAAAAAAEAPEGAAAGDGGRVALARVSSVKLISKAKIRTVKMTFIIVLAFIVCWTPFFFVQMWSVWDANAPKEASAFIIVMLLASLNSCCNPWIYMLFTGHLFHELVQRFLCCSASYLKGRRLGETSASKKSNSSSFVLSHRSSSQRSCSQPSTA
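test system = CHO-OTR cells, human receptor | compound = single-point 3.0 µM | schedule = 6 min compound pre-incubation at room temperature, 100 s kinetic read | signal = Fluo-8 no-wash calcium dye fluorescence, excitation 470-495 nm, emission 515-575 nm | repeats = single well per compound, singlicate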
OXTR ag: human OXTR agonists, primary screen, fluorescence, CHO-OTR cells, Fluo-8 calcium | activation, % at 3 µM | AID 2435, 2010 | Fluo-8 calcium fluorescence; normalized: DMSO 0%, oxytocin 100% | actives 0.32% (n = 320,000);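 active means activation above the mean of all tested compounds plus 3 SD, cutoff set per screening run, cut at about 20% in these data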;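 further: peak over basal fluorescence ratio from a 100 s FLIPR kinetic read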
TRPML3 agonist: human TRPML3 channel agonists, primary screen, cell-based, HEK293 TRPML3-YFP, Fluo-8 calcium fluorescence, 3 µM | actives 0.29% (n = 220,000) | activation, % at 3 µM | AID 1448, 2008 | 100% = the carbachol control signal;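 active means activation above its plate's cutoff, the mean activation of the plate's test wells plus 3 SD, cut at about 12% in these data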
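Material: TRPML3-YFP stable HEK293 cells | Dosing: One concentration, 3 µM nominal, 0.3% DMSO | Timing: 125 s total fluorescence read per well | Technique: Fluo-8 calcium dye fluorescence, ex 470-495, em 515-575 nm | Measure: Percent activation from peak-to-basal fluorescence ratio, scaled between DMSO and carbachol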
TRPN1 ag: zebrafish TRPN1 channel agonists, primary screen, cell-based, HEK293, calcium fluorescence. transient receptor potential cation channel N1 (TRPN1/NompC), Danio rerio. HEK293 zebrafish TRPN1-YFP, Fluo-8 calcium fluorescence; 100% = response to 87 µM carbachol. activation, % at 3 µM. actives 0.18% (n = 220,000). AID 1424, 2008;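 active means activation above its plate's cutoff, the mean activation of test wells on that plate plus 3 SD, cut at about 19% in these data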
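Assay system: Zebrafish TRPN1-YFP in HEK293 cells | Incubation: Dye loading 1 h at 37 °C, then 30 min room temperature | Measured by: Kinetic Fluo-8 fluorescence, ex 470-495, em 515-575 nm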
V1R ag counter: agonists of human V1a receptor, primary screen, counter-screen for OXTR agonist project, fluorescence, CHO-V1R cells; Fluo-8 calcium fluorescence, agonist mode; 0% DMSO, 100% 3 nM vasopressin; activation, % at 3 µM; actives 0.25% (n = 320,000);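 active means activation above the mean activation of all tested compounds plus 3 SD, per screening run, cut at about 20% in these data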;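 further: signal is peak over basal fluorescence ratio across a 100 second FLIPR read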
TRPN1 counter: zebrafish TRPN1 channel agonists, counter-screen for TRPML3 agonist project, cell-based, HEK293 TRPN1-YFP, Fluo-8 calcium; AID 1525, 2009; shares compounds with TRPML3 agonist; Fluo-8 calcium fluorescence; scaled: carbachol wells 100%, DMSO wells 0%; activation, % at 3 µM; actives 10% (n = 310);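 active means mean activation over replicates above a set limit taken from the earlier TRPN1 channel primary screen, cut at about 19% in these data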
TRPML3 confirm: human TRPML3 channel agonists, confirmation, cell-based, HEK293 TRPML3-YFP, Fluo-8 calcium, triplicate; shares compounds with TRPML3 agonist; Fluo-8 calcium fluorescence; 100% set by carbachol, 0% by DMSO; activation, % at 3 µM; actives 80% (n = 310);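 active means activation above a set limit derived from the earlier primary screen, cut at about 12% in these data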
Hits are given with their value.

Results for CCN1CCN(c2ccc(NC(=O)c3ccc(Cl)c(N4CCCC4=O)c3)cc2)CC1 ?
OXTR potentiate: inactive; OXTR ag: inactive; V1R ag counter: inactive

What do the screens show for `Cc1ccc(S(=O)(=O)N(C)c2cc(S(=O)(=O)N3CCC(C)CC3)c(C)cc2C)cc1`?
OXTR potentiate: inactive; OXTR ag: inactive; TRPML3 agonist: 40.5; TRPN1 ag: inactive; V1R ag counter: inactive; TRPN1 counter: inactive; TRPML3 confirm: 73.2

What do the screens show for `Cc1nc(NC(=O)c2csc3ccccc23)sc1C`?
OXTR potentiate: inactive; OXTR ag: inactive; TRPML3 agonist: 17.8; TRPN1 ag: inactive; V1R ag counter: inactive; TRPN1 counter: inactive; TRPML3 confirm: 28.1

How did Cc1ccc(S(=O)(=O)Nc2cc(C(F)(F)F)ccc2N2CCOCC2)c(C)c1 do in these assays?
OXTR potentiate: inactive; OXTR ag: inactive; TRPML3 agonist: 48; TRPN1 ag: inactive; V1R ag counter: inactive; TRPN1 counter: inactive; TRPML3 confirm: 102

Results for O=C(Nc1ccn(-c2ccccc2)n1)c1ccc(S(=O)(=O)N2CCCCCC2)cc1 ?
OXTR potentiate: inactive; OXTR ag: inactive; TRPML3 agonist: 53; TRPN1 ag: inactive; V1R ag counter: inactive; TRPN1 counter: inactive; TRPML3 confirm: 61

How did CC(c1ccccc1)C1CC(=O)N(C2CCCCC2)C1=O (centres undefined) do in these assays?
OXTR potentiate: inactive; OXTR ag: inactive; TRPML3 agonist: 26.6; TRPN1 ag: inactive; V1R ag counter: inactive; TRPN1 counter: inactive; TRPML3 confirm: 25.4

Results for O=S(=O)(c1cnc(Cl)c(Br)c1)N1CCc2ccccc21 ?
OXTR potentiate: inactive; OXTR ag: inactive; TRPML3 agonist: 14.2; TRPN1 ag: inactive; V1R ag counter: inactive; TRPN1 counter: inactive; TRPML3 confirm: 50.0

What do the screens show for `Cc1cc(C)cc(N(CC(=O)N2CCOCC2)S(=O)(=O)c2ccccc2)c1`?
OXTR potentiate: inactive; OXTR ag: inactive; TRPML3 agonist: 34.8; TRPN1 ag: inactive; V1R ag counter: inactive; TRPN1 counter: inactive; TRPML3 confirm: 46.0

What do the screens show for `CCOC(=O)c1nc(C)n(-c2ccc([N+](=O)[O-])cc2)n1`?
OXTR potentiate: inactive; OXTR ag: inactive; TRPML3 agonist: inactive; TRPN1 ag: inactive; V1R ag counter: inactive

What do the screens show for `CC1CCN(c2ccc3c(c2)S(=O)(=O)c2cccc(C(=O)NCc4ccc(F)cc4)c2C3=O)CC1`?
OXTR potentiate: inactive; OXTR ag: inactive; V1R ag counter: inactive

How did Cc1ccc(S(=O)(=O)Nc2cccc(C(=O)N3CCC(C(N)=O)CC3)c2)cc1 do in these assays?
OXTR potentiate: inactive; OXTR ag: inactive; V1R ag counter: inactive

How did COC(=O)C1(C(C[N+](=O)[O-])c2ccco2)C(=O)NCC1c1ccccc1 (centres undefined) do in these assays?
OXTR potentiate: inactive; OXTR ag: inactive; TRPML3 agonist: 16.7; TRPN1 ag: inactive; V1R ag counter: inactive; TRPN1 counter: inactive; TRPML3 confirm: 22.9

What do the screens show for `Cc1ccc(S(=O)(=O)NC2CCCCC2)c2nsnc12`?
OXTR potentiate: inactive; OXTR ag: inactive; TRPML3 agonist: 11.5; TRPN1 ag: inactive; V1R ag counter: inactive; TRPN1 counter: inactive; TRPML3 confirm: 12.1

Results for Cc1ccc(-c2nc(NCc3ccc(F)cc3)n(S(C)(=O)=O)n2)cc1 ?
OXTR potentiate: inactive; OXTR ag: inactive; TRPML3 agonist: inactive; TRPN1 ag: inactive; V1R ag counter: inactive

What do the screens show for `CSc1ccc(C(=O)N2CCC(CCC(=O)NC3CC3)CC2)cc1`?
OXTR potentiate: inactive; OXTR ag: inactive; V1R ag counter: inactive

What do the screens show for `Cc1noc(C)c1COC(=O)c1cccc(S(=O)(=O)N2CCCCCC2)c1`?
OXTR potentiate: inactive; OXTR ag: inactive; TRPML3 agonist: 13.0; TRPN1 ag: inactive; V1R ag counter: inactive; TRPN1 counter: inactive; TRPML3 confirm: 17.8

What do the screens show for `Cc1ccc(S(=O)(=O)Nc2ccccc2C(=O)Nc2nc(-c3ccc(F)cc3)cs2)cc1`?
OXTR potentiate: inactive; OXTR ag: inactive; TRPML3 agonist: 11.8; TRPN1 ag: inactive; V1R ag counter: inactive; TRPN1 counter: 21.1; TRPML3 confirm: inactive

Results for CCOC(=O)c1c(CSc2ccc(C)cc2)oc2ccc(O)cc12 ?
OXTR potentiate: inactive; OXTR ag: inactive; TRPML3 agonist: 29.9; TRPN1 ag: inactive; V1R ag counter: inactive; TRPN1 counter: inactive; TRPML3 confirm: 46.1

Results for CNC(=O)c1c(NC(=O)CS(=O)(=O)c2ccccc2)sc(C)c1C ?
OXTR potentiate: inactive; OXTR ag: inactive; V1R ag counter: inactive

Results for CC(=O)Nc1cccc(N/C(N)=N/c2nc(C)cc(C)n2)c1 ?
OXTR potentiate: inactive; OXTR ag: inactive; TRPML3 agonist: inactive; TRPN1 ag: inactive; V1R ag counter: inactive

Results for O=C(CSc1nc2ccccc2s1)Nc1cc(S(=O)(=O)N2CCOCC2)ccc1O ?
OXTR potentiate: inactive; OXTR ag: inactive; TRPML3 agonist: inactive; TRPN1 ag: inactive; V1R ag counter: inactive

Results for Cc1cccc(OCCNc2cc(N3CCN(C)CC3)ccc2[N+](=O)[O-])c1 ?
OXTR potentiate: inactive; OXTR ag: inactive; TRPML3 agonist: inactive; TRPN1 ag: inactive; V1R ag counter: inactive

Results for COc1ccc(S(=O)(=O)N2CCCCCC2)cc1C(=O)OCc1c(C)noc1C ?
OXTR potentiate: inactive; OXTR ag: inactive; TRPML3 agonist: 29.9; TRPN1 ag: inactive; V1R ag counter: inactive; TRPN1 counter: inactive; TRPML3 confirm: 13.7

What do the screens show for `COc1ccc(S(=O)(=O)N2CCC(C)CC2)cc1Br`?
OXTR potentiate: inactive; OXTR ag: inactive; TRPML3 agonist: 66.2; TRPN1 ag: inactive; V1R ag counter: inactive; TRPN1 counter: inactive; TRPML3 confirm: 105.7

How did Cc1ccc(/C=N/n2c(-c3cccs3)n[nH]c2=S)cc1 do in these assays?
OXTR potentiate: inactive; OXTR ag: inactive; TRPML3 agonist: inactive; TRPN1 ag: inactive; V1R ag counter: inactive

Source: PubChem BioAssay
